{"source": "paper PMC4633019", "about": "(Journal of natural products, 2015)", "key": {"HepG2 cells": {"system": "HepG2 cells", "test": "Mammalian cell viability assay", "format": "cell-based, human", "conditions": "up to highest tested concentrations", "method_in_brief": "(§1)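 Viability was read with Cell TiterGlo reagent, used according to the manufacturer's instructions, in 1536-well format with a plate-imager read-out. The same procedure was applied to human RBCs.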"}, "HEK293 cells": {"system": "HEK293 cells", "test": "Mammalian cell viability assay", "format": "cell-based, human", "conditions": "up to highest tested concentrations", "method_in_brief": "as §1"}, "[1]": {"system": "Plasmodium falciparum (cp250, Dd2, HB3, 7G8, GB4 lines)", "test": "SYBR Green DNA-staining parasite viability assay", "format": "cell-based", "method_in_brief": "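Infected RBCs (0.3% parasitemia, 2.5% hematocrit final) in culture medium received pin-transferred test compound. Incubated 72 h at 37 °C in humidified 5% CO2. Lysis buffer was then added (20 mM Tris-HCl, 10 mM EDTA, 0.16% saponin, 1.6% Triton-X, 10× SYBR Green I), followed by overnight incubation at 22–24 °C in the dark. Fluorescence was read at 485/535 nm. Controls: artemisinin and mefloquine as positive, DMSO as negative.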"}, "Jurkat cells": {"system": "Jurkat cells", "conditions": "cited from earlier work"}, "[2]": {"system": "P. falciparum plasmepsins (aspartyl protease activity of Pf extracts)", "test": "Plasmepsin protease assay with P. falciparum extract and FRET peptide substrate", "format": "biochemical, Plasmodium falciparum", "conditions": "freshly prepared P. falciparum extracts"}}, "note": "Where a SMILES comes first, the peptide text is derived from it. [ ]: non-standard residue; d: D form. The star is where a group is joined. Sta = CC(C)C[C@H](N)[C@@H](O)CC(=O)O; Isovaleryl = CC(C)CC(=O)*"}
{"smiles": "COCC(=O)N[C@@H](C(=O)N1NCCC[C@H]1C(=O)N[C@@H](Cc1ccccc1)[C@@H](O)[C@H](C)C(=O)N[C@@H]1CCN(C(N)=O)C1=O)[C@H](O)C(C)C", "note": "[25-epi-actinoramide A]", "values": [{"measurement": "toxicity to HepG2 cells (in words)", "setting": "HepG2 cells", "result": "no toxicity"}, {"measurement": "toxicity to HEK293 cells (in words)", "setting": "HEK293 cells", "result": "no toxicity"}]}
{"smiles": "COCC(=O)N[C@@H](C(=O)N1NCCC[C@H]1C(=O)N[C@@H](Cc1ccccc1)[C@@H](O)[C@H](C)C(=O)NC1CNC(=O)NC1=O)[C@H](O)C(C)C", "note": "(stereo partly drawn) [Actinoramide F, actinoramide F]", "values": [{"measurement": "antimalarial activity (in words)", "setting": "[1]", "result": "no antimalarial activity"}]}
{"smiles": "COCC(=O)N[C@@H](C(=O)N1NCCC[C@H]1C(=O)N[C@@H](Cc1ccccc1)[C@@H](O)[C@H](C)C(=O)N[C@H]1CCN(C(N)=O)C1=O)[C@H](O)C(C)C", "note": "[actinoramide A]", "values": [{"measurement": "toxicity to HepG2 cells (in words)", "setting": "HepG2 cells", "result": "no toxicity"}, {"measurement": "toxicity to HEK293 cells (in words)", "setting": "HEK293 cells", "result": "no toxicity"}, {"measurement": "EC50 (cytotoxicity)", "setting": "Jurkat cells", "result": "≈ 60 μg/mL"}]}
{"smiles": "COCC(=O)N[C@@H](C(=O)N1N=CCC[C@H]1C(=O)N[C@@H](Cc1ccccc1)[C@@H](O)[C@H](C)C(=O)N[C@H]1CCN(C(N)=O)C1=O)[C@H](O)C(C)C", "note": "[actinoramide D]", "values": [{"measurement": "decrease in potency (vs actinoramide A)", "setting": "[1]; depending on the parasite strain", "result": "6–20 fold"}]}
{"smiles": "COCC(=O)N[C@@H](C(=O)N1NCCC[C@H]1C(=O)N[C@@H](Cc1ccccc1)[C@@H](O)[C@H](C)C(=O)N[C@H]1CCC(=O)NC1=O)[C@H](O)C(C)C", "note": "[padanamide B, reference compound]", "values": [{"measurement": "EC50 (cytotoxicity)", "setting": "Jurkat cells", "result": "~20", "unit": "µg/mL"}]}
{"smiles": "CC(C)CC(=O)N[C@H](C(=O)N[C@H](C(=O)N[C@@H](CC(C)C)[C@@H](O)CC(=O)N[C@@H](C)C(=O)N[C@@H](CC(C)C)[C@@H](O)CC(=O)O)C(C)C)C(C)C", "note": "[pepstatin] (Isovaleryl-VV[Sta]A[Sta]-OH)", "values": [{"measurement": "inhibition of aspartyl protease (plasmepsin) activity (in words)", "setting": "[2]", "result": "potently inhibited"}]}
